In ChEMBL document CHEMBL4354828, “Discovery of Taniborbactam (VNRX-5133): A Broad-Spectrum Serine- and Metallo-β-lactamase Inhibitor for Carbapenem-Resistant Bacterial Infections” (J Med Chem, 2020):
Converted amounts (≈) assume the structure as drawn.

Assays:
Pseudomonas aeruginosa [1] = experiment: Inhibition of VIM in Pseudomonas aeruginosa CDC-0457 assessed as cefepime antibacterial activity at 8 ug/ml after 16 to 20 hrs by CLSI-based microbroth dilution method
Pseudomonas aeruginosa [2] = experiment: Inhibition of KPC-2/PDC-42 in Pseudomonas aeruginosa CDC-0356 assessed as cefepime antibacterial activity at 8 ug/ml after 16 to 20 hrs by CLSI-based microbroth dilution method (Rvb > […] ug/ml)
[3] = Inhibition of bacterial CMY-2 using nitrocefin as substrate preincubated for 15 mins followed by susbtrate addition and measured after 10 mins by spectrophotometric method; design: species or system Bacteria
[4] = Inhibition of bacterial CTX-M-15 using cefotaxime as substrate preincubated for 15 mins followed by susbtrate addition and measured after 10 mins by spectrophotometric method; design: species or system Bacteria
Klebsiella pneumoniae [5] = experiment: Inhibition of OXA-232/OXA-9/TEM-1A/CTX-M-15/OXA-1 in Klebsiella pneumoniae CDC-0066 assessed as meropenem antibacterial activity at 4 ug/ml after 16 to 20 hrs by CLSI-based microbroth dilution method (reference value: […] ug/ml)
Escherichia coli [6] = experiment: Inhibition of NDM-1/CMY-6/OXA-1 in Escherichia coli CDC-0055 assessed as meropenem antibacterial activity at 4 ug/ml after 16 to 20 hrs by CLSI-based microbroth dilution method (reference value: […] ug/ml)
Escherichia coli [7] = experiment: Inhibition of NDM-1/CMY-6/OXA-1 in Escherichia coli CDC-0055 assessed as piperacillin antibacterial activity at 16 ug/ml after 16 to 20 hrs by CLSI-based microbroth dilution method
Outline: (§1)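 MDR β-lactamase-producing Gram-negative clinical isolates. […] MIC was reported as the inhibitor concentration that restores the partner's antibacterial activity.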

Escherichia coli [8] = experiment: Inhibition of NDM in Escherichia coli CDC-0452 assessed as cefepime antibacterial activity after 16 to 20 hrs by CLSI-based microbroth dilution method (reference value: […] ug/ml)
Pseudomonas aeruginosa [9] = experiment: Inhibition of VIM in Pseudomonas aeruginosa CDC-0457 assessed as piperacillin antibacterial activity at 16 ug/ml after 16 to 20 hrs by CLSI-based microbroth dilution method
[10] = tested on: Klebsiella pneumoniae ATCC BAA-1705; experiment: Inhibition of KPC-2 in Klebsiella pneumoniae ATCC BAA 1705 assessed as meropenem antibacterial activity at 4 ug/ml after 16 to 20 hrs by CLSI-based microbroth dilution method (reference value: […] ug/ml)
[11] = tested on: Klebsiella pneumoniae ATCC BAA-1705; experiment: Inhibition of KPC-2 in Klebsiella pneumoniae ATCC BAA 1705 assessed as piperacillin antibacterial activity at 16 ug/ml after 16 to 20 hrs by CLSI-based microbroth dilution method (Rvb > […] ug/ml)
Klebsiella pneumoniae [12] = experiment: Inhibition of KPC-2/SHV12/TEM-1 in Klebsiella pneumoniae CDC-0361 assessed as meropenem antibacterial activity at 4 ug/ml after 16 to 20 hrs by CLSI-based microbroth dilution method (reference value: […] ug/ml)
Escherichia coli [13] = experiment: Inhibition of NDM-1/CMY-6/OXA-1 in Escherichia coli CDC-0055 assessed as cefepime antibacterial activity at 8 ug/ml after 16 to 20 hrs by CLSI-based microbroth dilution method
Outline: as §1

Klebsiella pneumoniae [14] = experiment: Inhibition of VIM-27/CTX-M-15/SHV-11/OXA-1 in Klebsiella pneumoniae CDC-0040 assessed as piperacillin antibacterial activity at 16 ug/ml after 16 to 20 hrs by CLSI-based microbroth dilution method
Klebsiella pneumoniae [15] = experiment: Inhibition of KPC-2/SHV12/TEM-1 in Klebsiella pneumoniae CDC-0361 assessed as cefepime antibacterial activity at 8 ug/ml after 16 to 20 hrs by CLSI-based microbroth dilution method (reference value: […] ug/ml)
Klebsiella pneumoniae [16] = experiment: Inhibition of OXA-232/OXA-9/TEM-1A/CTX-M-15/OXA-1 in Klebsiella pneumoniae CDC-0066 assessed as cefepime antibacterial activity at 8 ug/ml after 16 to 20 hrs by CLSI-based microbroth dilution method (Rvb > […] ug/ml)
[17] = Inhibition of bacterial SHV-5 using cefotaxime as substrate preincubated for 15 mins followed by susbtrate addition and measured after 10 mins by spectrophotometric method; design: species or system Bacteria
Escherichia coli [18] = experiment: Inhibition of NDM in Escherichia coli CDC-0452 assessed as piperacillin antibacterial activity at 16 ug/ml after 16 to 20 hrs by CLSI-based microbroth dilution method (Rvb > […] ug/ml)
[19] = Inhibition of bacterial IMP-1 using nitrocefin as substrate preincubated for 15 mins followed by susbtrate addition and measured after 10 mins by spectrophotometric method; design: species or system Bacteria
Pseudomonas aeruginosa [20] = experiment: Inhibition of KPC-2/PDC-42 in Pseudomonas aeruginosa CDC-0356 assessed as piperacillin antibacterial activity at 16 ug/ml after 16 to 20 hrs by CLSI-based microbroth dilution method (Rvb > […] ug/ml)
Klebsiella pneumoniae [21] = experiment: Inhibition of VIM-27/CTX-M-15/SHV-11/OXA-1 in Klebsiella pneumoniae CDC-0040 assessed as meropenem antibacterial activity at 4 ug/ml after 16 to 20 hrs by CLSI-based microbroth dilution method
Klebsiella pneumoniae [22] = experiment: Inhibition of KPC-2/SHV12/TEM-1 in Klebsiella pneumoniae CDC-0361 assessed as piperacillin antibacterial activity at 16 ug/ml after 16 to 20 hrs by CLSI-based microbroth dilution method (Rvb > […] ug/ml)
Klebsiella pneumoniae [23] = experiment: Inhibition of OXA-232/OXA-9/TEM-1A/CTX-M-15/OXA-1 in Klebsiella pneumoniae CDC-0066 assessed as piperacillin antibacterial activity at 16 ug/ml after 16 to 20 hrs by CLSI-based microbroth dilution method (Rvb > […] ug/ml)
[24] = Inhibition of bacterial VIM-2 using nitrocefin as substrate preincubated for 15 mins followed by susbtrate addition and measured after 10 mins by spectrophotometric method; design: species or system Bacteria
Outline: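 Purified β-lactamase inhibition. IC50 values are the average of duplicates unless otherwise indicated.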

[25] = Inhibition of bacterial OXA-48 using nitrocefin as substrate preincubated for 15 mins followed by susbtrate addition and measured after 10 mins by spectrophotometric method; design: species or system Bacteria
Pseudomonas aeruginosa [26] = experiment: Inhibition of KPC-2/PDC-42 in Pseudomonas aeruginosa CDC-0356 assessed as meropenem antibacterial activity at 4 ug/ml after 16 to 20 hrs by CLSI-based microbroth dilution method (reference value: […] ug/ml)
Pseudomonas aeruginosa [27] = experiment: Inhibition of VIM in Pseudomonas aeruginosa CDC-0457 assessed as meropenem antibacterial activity at 4 ug/ml after 16 to 20 hrs by CLSI-based microbroth dilution method
Escherichia coli [28] = experiment: Inhibition of NDM in Escherichia coli CDC-0452 assessed as meropenem antibacterial activity at 4 ug/ml after 16 to 20 hrs by CLSI-based microbroth dilution method (reference value: […] ug/ml)
Klebsiella pneumoniae [29] = experiment: Inhibition of VIM-27/CTX-M-15/SHV-11/OXA-1 in Klebsiella pneumoniae CDC-0040 assessed as cefepime antibacterial activity at 8 ug/ml after 16 to 20 hrs by CLSI-based microbroth dilution method
[30] = Inhibition of bacterial KPC-2 using imipenem as substrate preincubated for 15 mins followed by susbtrate addition and measured after 10 mins by spectrophotometric method; design: species or system Bacteria
[31] = Inhibition of bacterial NDM-1 using cefepime as substrate preincubated for 15 mins followed by susbtrate addition and measured after 10 mins by spectrophotometric method; design: species or system Bacteria
[32] = Inhibition of bacterial OXA-1 using nitrocefin as substrate preincubated for 15 mins followed by susbtrate addition and measured after 10 mins by spectrophotometric method; design: species or system Bacteria
[33] = Inhibition of bacterial AmpC using nitrocefin as substrate preincubated for 15 mins followed by susbtrate addition and measured after 10 mins by spectrophotometric method; design: species or system Bacteria
[34] = AUC (infinity) in mouse at 10 mg/kg, iv after 1 to 6 hrs by LC-MS/MS analysis; format: ADME, organism-based; design: dose 10 mg/kg, time infinity, route intravenous; details: in vivo

O=C(O)C[C@@H]1CC[C@H](NC(=O)Cc2cccs2)B(O)O1 [VABORBACTAM]
MIC (Pseudomonas aeruginosa [1]): > 16 µg/mL
MIC (Pseudomonas aeruginosa [2]): > 16 µg/mL
IC50 [3]: 0.22 µM
IC50 [4]: 0.42 µM
MIC (Klebsiella pneumoniae [5]): > 16 µg/mL
MIC (Escherichia coli [6]): > 16 µg/mL
MIC (Escherichia coli [7]): > 16 µg/mL
MIC (Escherichia coli [8]): > 16 µg/mL
MIC (Pseudomonas aeruginosa [9]): > 16 µg/mL
MIC [10]: 0.03 µg/mL (≈ 0.101 µM)
MIC [11]: > 16 µg/mL
MIC (Klebsiella pneumoniae [12]): 0.06 µg/mL (≈ 0.202 µM)
MIC (Escherichia coli [13]): > 16 µg/mL
MIC (Klebsiella pneumoniae [14]): > 16 µg/mL
MIC (Klebsiella pneumoniae [15]): > 16 µg/mL
MIC (Klebsiella pneumoniae [16]): > 16 µg/mL
IC50 [17]: 0.44 µM
MIC (Escherichia coli [18]): > 16 µg/mL
IC50 [19]: > 100 µM
MIC (Pseudomonas aeruginosa [20]): > 16 µg/mL
MIC (Klebsiella pneumoniae [21]): > 16 µg/mL
MIC (Klebsiella pneumoniae [22]): > 16 µg/mL
MIC (Klebsiella pneumoniae [23]): > 16 µg/mL
IC50 [24]: > 100 µM
IC50 [25]: 38.8 µM
MIC (Pseudomonas aeruginosa [26]): 8 µg/mL (≈ 26.9 µM)
MIC (Pseudomonas aeruginosa [27]): > 16 µg/mL
MIC (Escherichia coli [28]): > 16 µg/mL
MIC (Klebsiella pneumoniae [29]): > 16 µg/mL
IC50 [30]: 0.1 µM
IC50 [31]: > 100 µM
IC50 [32]: 7.9 µM
IC50 [33]: 0.09 µM

CO/N=C(\C(=O)N[C@@H]1C(=O)N2C(C(=O)[O-])=C(C[N+]3(C)CCCC3)CS[C@H]12)c1csc(N)n1
AUC(0-inf) [34]: 15800 ng·h/mL

O=C(O)[C@H]1/C(=C/CO)O[C@@H]2CC(=O)N21 [CLAVULANIC ACID]
IC50 [3]: > 100 µM
IC50 [4]: 0.04 µM
IC50 [19]: > 100 µM
IC50 [24]: > 100 µM
IC50 [25]: 30 µM
IC50 [30]: 1.8 µM
IC50 [31]: > 100 µM
IC50 [32]: 0.12 µM
